SDO1 yeast rescue – sdo1-depleted yeast growth rescue; S. cerevisiae sdo1-depleted JHY4D growth rescue, OD600 30 h; hits give high values; pdr5 snq2 efflux-pump mutant strain; z-score at 10 µM; hit rate 0.21% among 140,000;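 active means z-score above 3 at both the 24 hr and the 30 hr optical density reads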
RAM network inh – yeast RAM network inhibition; hit rate 1.8% among 190,000; S. cerevisiae dse1pr::URA3 reporter, 5-FOA growth OD615, 2 d; analog-sensitive cbk1-as2 kinase mutant strain; inhibition, % at 50 µM;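 active means inhibition above a set limit, 3 SD over mean compound inhibition, cut at about 8.4% in these data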;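 further: inhibition rescues growth on 5-FOA so higher OD means more RAM inhibition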
Measles CPE – protection of cells from measles virus | Measles virus-infected cells, CPE protection, absorbance | protection (pct of control), % at 4 µM | hit rate 1.5% among 140,000 | AID 841; in the data active means protection mostly above about 24%, no sharp cut-off; inactive means mostly below about 26%
Yeast growth inh – yeast BB579 growth reduction in restrictive medium; S. cerevisiae BB579 growth, OD615, 48 h; inhibition, % at 10 µM; hit rate 0.51% among 140,000; AID 804;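 active means inhibition above a set limit, 3 SD over the mean compound inhibition, cut at about 44% in these data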
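Assay system – yeast BB579 (DeaD) · Dosing – single compound dose of 10 µM, 0.25% DMSO final · Detection – OD615 turbidity measurement · Buffer or medium – CSMM-D restrictive synthetic medium containing dextrose (glucose) · Benchmarks – positive control amphotericin B 10 µg/mL · Incubation – 48 h exposure, 30 °C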
Yeast lifespan up – extends the lifespan of yeast; S. cerevisiae growth with nicotinamide, OD615; deaD strain in restrictive glucose medium; inhibition of the nicotinamide effect, % at 10 µM; hit rate 0.68% among 130,000; AID 775;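 active means inhibition above a set limit, placed 3 SD over the median of all compounds, cut at about 26% in these data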
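System: DeaD-strain S. cerevisiae / Buffer or medium: CSMM-D, restrictive glucose (dextrose) synthetic minimal medium / Probe or stimulus: nicotinamide, 1.5 mM, co-present with compound / Compound: one concentration, 10 µM, DMSO 0.25% / Incubation: 48 h compound exposure at 30 °C, humidified / Technique: optical density (absorbance) at 615 nm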
Each line names hits and unclear results; the compound was inactive in the other large screens. A selection: hits, their analogues and other compounds. The true share with any hit is near 3.8%.

Cc1nc2ncnn2c(N2CCN(C(c3ccccc3)c3ccccc3)CC2)c1C	Measles CPE 52.9
CC1Cc2ccccc2N1C(=O)CSc1nnc(Cn2nnc3ccccc32)n1C (stereo not given)	Measles CPE 36
CCCCNC(=O)C1C2C=CC3(CN(Cc4ccc(C)cc4)C(=O)C13)O2 (stereo not given)	none
O=c1cc(O)c2c(=O)n(C3CCCCC3)c3ccccc3c2o1	Yeast lifespan up 30.9
COc1ccc(/C=C(\C#N)C(=O)N2CCOCC2)cc1Br	Yeast lifespan up 48.3
O=C(NCc1ccco1)c1ccc(N2CCCCC2)c([N+](=O)[O-])c1	none
COc1cc(OC)nc(Oc2ccccc2C(=O)Oc2ccc(Cl)cc2)n1	none
CC1(C)CC(=O)C(C(=O)Cc2ccccc2[N+](=O)[O-])C(=O)C1	Yeast lifespan up 58
CCNC(=O)c1ccccc1SCC(=O)Nc1ccc(F)cc1	none (no result: SDO1 yeast rescue, Measles CPE, Yeast growth inh, Yeast lifespan up)
COc1ccc(CCNC(=O)c2nc(-c3cccs3)no2)cc1OC	none (no result: SDO1 yeast rescue, Measles CPE, Yeast growth inh, Yeast lifespan up)
CSCCC(NC(=O)OC(C)(C)C)C(=O)Oc1ccc2c(=O)c(-c3ccc4c(c3)OCCO4)coc2c1 (stereo not given)	RAM network inh 8.7
CNC(=O)c1sc(N2N=C3/C(=C/c4ccccc4)CCCC3C2c2ccccc2)nc1C (stereo not given)	RAM network inh 9.9
CCN(c1ccccc1)c1nc2ccsc2c(=O)s1	RAM network inh 8.5
O=C(CCSc1ccc(Cl)cc1)c1cccs1	Measles CPE 35.4
COc1ccc(-c2[nH]ncc2-c2ccc(Cl)cc2)c(O)c1	Yeast growth inh 73.4
COc1ccc(N/C(C)=C2/C(=O)C(=O)N(CCO)C2c2ccc(Br)cc2)cc1 (stereo not given)	none
O=C(/C(Cl)=C/Nc1ccc(Br)cn1)C(F)(F)F	none (no result: SDO1 yeast rescue, Measles CPE, Yeast growth inh, Yeast lifespan up)
Cc1cc(C)nc(Nc2ncc(O)n2-c2ccc(C)c(Cl)c2)n1	none
CC(C)(C)c1ccc(-c2conc2N)cc1	none
COc1ccc(Cn2c(-c3ccc(OC)cc3)nc3c(c(=O)c4ccccc4n3C)c2=O)cc1	none
COc1ccc(CNC(=O)c2csc(Cc3ccccc3)n2)cc1	none
C#CCNC(=O)C1=C[C@H](c2ccc(Br)cc2)C[C@H](OCc2ccc(CO)cc2)O1	none (no result: SDO1 yeast rescue, Measles CPE, Yeast growth inh, Yeast lifespan up)
NNC(=O)c1sc2cc(C(F)(F)F)cnc2c1-c1cccnc1	none (no result: SDO1 yeast rescue, Measles CPE, Yeast growth inh, Yeast lifespan up)
CC/C(O)=C1\C(=O)CC(c2ccccc2)CC1=NC(C)C (stereo not given)	none
CN(C)S(=O)(=O)c1cccn1-c1ncc(C(F)(F)F)cc1Cl	Measles CPE 43.1
COc1cccc(N=c2oc3ccccc3cc2-c2nc3ccccc3[nH]2)c1	none
Cc1ccc(OCCNC(=O)c2cc(C(=O)NCCOc3ccc(C)cc3)cc([N+](=O)[O-])c2)cc1	RAM network inh 8.9
CCC(=O)Nc1ccc(S(=O)(=O)Nc2ccc(Cl)nn2)cc1	none
COC(=O)C(NC(=O)c1ccccc1)(Nc1nccs1)C(F)(F)F (stereo not given)	none
Cc1ccc(Oc2nc(CN3CCOCC3)nc3sc4c(c23)CCC(C)C4)cc1C (stereo not given)	Yeast growth inh 80.8
CC(C)N(C(=O)COC(=O)[C@@H]1CC(O)CN1S(=O)(=O)c1ccc(C(C)(C)C)cc1)C(C)C (stereo not given in full)	none (no result: SDO1 yeast rescue, Measles CPE, Yeast growth inh, Yeast lifespan up)
Cc1cccc(CSC2=CS(=O)(=O)c3ccccc3N2)c1	Measles CPE 42
CC(C)c1ccc(C2CC(=O)c3cnc(N4CCc5ccccc5C4)nc3C2)cc1 (stereo not given)	none
O=C(COc1ccccc1[N+](=O)[O-])NNC(=O)Nc1cccc2ccccc12	none (no result: SDO1 yeast rescue, Measles CPE, Yeast growth inh, Yeast lifespan up)
CC(C)Cc1ccc(C(C)C(=O)OCC(=O)c2c[nH]c3ccccc23)cc1 (stereo not given)	RAM network inh 10.4
CCn1c(=O)n(-c2ccc(Cl)cc2)c(=O)c2c3c(sc21)COC(C)(C)C3	none
COc1ccc(S(=O)(=O)Cc2ccc(C(=O)NCc3cccnc3)o2)cc1	none
O=C(O)COCC(=O)Nc1ccc(-n2cnnn2)cc1	none (no result: SDO1 yeast rescue, Measles CPE, Yeast growth inh, Yeast lifespan up)
COc1ccc(CCn2c(C(C)C)nc3c(c(=O)c4ccccc4n3C)c2=O)cc1	RAM network inh 8.9, Yeast lifespan up 27.4
COc1ccc([N+](=O)[O-])cc1NC(=O)CC1SC(=Nc2cccc(C)c2C)N(/N=C/c2cccc(OC)c2OC)C1=O (stereo not given)	RAM network inh 10 (no result: SDO1 yeast rescue, Measles CPE, Yeast growth inh, Yeast lifespan up)
O=C(CSC1=NCCS1)N1CCN(c2ccc(Cl)cc2)CC1	Yeast growth inh 51
C/C(=N\NC(=O)c1ccccc1O)C1C(=O)c2ccccc2C1=O	Yeast lifespan up 97.9
Cc1ccc(-n2c3nc(=O)[nH]c(=O)c-3cc3cc([N+](=O)[O-])ccc32)cc1C	RAM network inh 9.4
Cc1ccc(Cl)cc1NC(=O)Cn1cccc1	Measles CPE 70.3
COc1ccc(C)cc1NC(=O)COC(=O)Cc1ccc(-c2ccccc2)cc1	RAM network inh 9.6
CCc1cccc(NC(=O)Cn2cccc2)c1	Measles CPE 50.5
COCCn1c(SCC(=O)c2ccccc2)nc2ccccc2c1=O	RAM network inh 9.8 (no result: SDO1 yeast rescue, Measles CPE, Yeast growth inh, Yeast lifespan up)
Cc1ccc(C(=O)Nc2nc3ccccc3n3nnnc23)cc1	Measles CPE 20.6
O=C1OCCC1Sc1nnc(-c2ccco2)n1-c1ccccc1 (stereo not given)	none (no result: SDO1 yeast rescue, Measles CPE, Yeast growth inh, Yeast lifespan up)
CCc1ccc(NC(=S)N(CCCN2CCN(C)CC2)Cc2cccs2)cc1	Measles CPE 52.8
O=C(/C=C/c1ccccc1)NC(NC(=S)Nc1ccc(Cl)cc1)C(Cl)(Cl)Cl (stereo not given)	RAM network inh 10.2
N#Cc1ccc(C(=O)NCC(c2ccco2)N2CCCCC2)cc1 (stereo not given)	Measles CPE 46
O=C(Nc1cc(C(F)(F)F)ccc1Cl)C(Sc1cccc[n+]1[O-])c1ccccc1 (stereo not given)	Yeast growth inh 92.7
N#Cc1cc2c(nc1SCC(=O)Nc1nccs1)CCCCC2	Measles CPE 34.3
CCc1ccc(/C=C/C(=O)C2C(=O)c3ccccc3C2=O)cc1	RAM network inh 9.1
COC(=O)CCSCc1cn2cc(Cl)ccc2n1	none
Cn1c2ccccc2c2cc(C(=O)O)ccc21	Yeast growth inh 77
C=CCSc1nc(N)c(C(=O)Nc2ccccc2)cc1C#N	RAM network inh 9.8
CCOCN(C(=O)Cn1c(CO)nc2ccccc21)c1c(C)cccc1CC	Measles CPE 34.6
Cc1ccc(CSC2=CS(=O)(=O)c3ccccc3N2)cc1	none
CS/C(=N\S(=O)(=O)c1ccc(Cl)cc1)c1ccccc1	none
CN1CCN(C2=Cc3ccccc3Sc3cc(F)ccc32)CC1	none (no result: Yeast lifespan up)
COc1ccc(Nc2nc(NN)nc(C)c2[N+](=O)[O-])cc1	none (no result: SDO1 yeast rescue, Measles CPE, Yeast growth inh, Yeast lifespan up)
Cc1c(CC=C(Cl)Cl)c(=O)[nH]c2c(C)cccc12	none (no result: Measles CPE)
Cc1nn(CC(=O)NCc2cc3ccccc3[nH]2)c(C)c1[N+](=O)[O-]	none
CS/C(=N/S(=O)(=O)c1ccc(C)cc1)c1ccccc1	Measles CPE 18
COc1cccc(C2NC(C)(C(=O)O)C3C(=O)N(C(C)C)C(=O)C23)c1O (stereo not given)	Measles CPE 29
Cc1cccc2sc(NC(=O)Cn3cccc3)nc12	Measles CPE 76.8
CCOC(=O)c1sc(NC(=O)CSc2nccc(C)n2)nc1C	RAM network inh 8.5 (no result: SDO1 yeast rescue, Measles CPE, Yeast growth inh, Yeast lifespan up)
